Values after ≈ are worked out from the molar mass of the structure shown.
Columns and labels:
[1] = system: Mycobacterium tuberculosis; test: Antimycobacterial activity against Mycobacterium tuberculosis H37Rv at 16 ug/mL by microplate alamar blue assay; assay type: functional
[2] = system: Mycobacterium tuberculosis; test: Antimycobacterial activity against Mycobacterium tuberculosis H37Rv by microplate alamar blue assay; assay type: functional
Vero = test: Cytotoxicity against african green monkey Vero cells; assay type: cell-based; conditions: Chlorocebus sabaeus
Method in brief: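 Cytotoxicity tested on VERO cells (ATCC CCL-81) in parallel with the MIC work. Read-out is IC50 in μg/mL.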

[3] = system: Mycobacterium tuberculosis; test: Antimycobacterial activity against Mycobacterium tuberculosis H37Rv at 64 ug/mL by microplate alamar blue assay; assay type: functional
[4] = system: Mycobacterium tuberculosis; test: Antimycobacterial activity against Mycobacterium tuberculosis H37Rv at 32 ug/mL by microplate alamar blue assay; assay type: functional
[5] = system: Mycobacterium tuberculosis; test: Antimycobacterial activity against Mycobacterium tuberculosis H37Rv at 2 ug/mL by microplate alamar blue assay; assay type: functional
[6] = Selectivity index, ratio of IC50 for against african green monkey VERO cells to MIC for Mycobacterium tuberculosis H37Rv; assay type: functional
[7] = system: Mycobacterium tuberculosis; test: Antimycobacterial activity against Mycobacterium tuberculosis H37Rv at 128 ug/mL by microplate alamar blue assay; assay type: functional
[8] = system: Mycobacterium tuberculosis; test: Antimycobacterial activity against Mycobacterium tuberculosis H37Rv at 8 ug/mL by microplate alamar blue assay; assay type: functional
[9] = system: Mycobacterium tuberculosis; test: Antimycobacterial activity against Mycobacterium tuberculosis H37Rv at 4 ug/mL by microplate alamar blue assay; assay type: functional

SMILES | inhibition at 16 µg/mL [1] [%] | MIC [2] [µg/mL] | IC50 (Vero) [µg/mL] | inhibition at 64 µg/mL [3] [%] | inhibition at 32 µg/mL [4] [%] | inhibition at 2 µg/mL [5] [%] | Selectivity Index [6] | inhibition at 128 µg/mL [7] [%] | inhibition at 8 µg/mL [8] [%] | inhibition at 4 µg/mL [9] [%]
C=C(CC[C@@H](C)[C@H]1CC[C@H]2[C@@H]3CC=C4C[C@@H](O)CC[C@]4(C)[C@H]3CC[C@]12C)C(C)C | 33 | 120 (≈ 301 µM) | > 128 | 40 | 43 | – | – | – | – | –
CC[C@@H](CC[C@@H](C)[C@H]1CC[C@H]2[C@@H]3C(C=O)=C4C[C@@H](O)CC[C@]4(C)[C@H]3CC[C@]12C)C(C)C | 98 | 3.8 (≈ 8.86 µM) | 26.6 (≈ 62 µM) | 99 | 99 | 29 | 7 | 99 | 99 | 97
CC(C)C(=O)CC[C@@H](C)[C@H]1CC[C@H]2[C@@H]3C(C=O)=C4C[C@@H](O)CC[C@]4(C)[C@H]3CC[C@]12C | 92 | 13.6 (≈ 32.8 µM) | 43.8 (≈ 106 µM) | 100 | 96 | 52 | 3.2 | 99 | 83 | 67
CC(C)CCC[C@@H](C)[C@H]1CC[C@H]2[C@@H]3C(C=O)=C4C[C@@H](O)CC[C@]4(C)[C@H]3CC[C@]12C | 96 | 15 (≈ 37.4 µM) | > 128 | 99 | 99 | 10 | >9 | 99 | 51 | 34
CC(C)[C@@H](C)[C@]1(C)C[C@@H]1[C@@H](C)[C@H]1CC[C@H]2[C@@H]3C(C=O)=C4C[C@@H](O)CC[C@]4(C)[C@H]3CC[C@]12C | 96 | 12.7 (≈ 28.8 µM) | 54.7 (≈ 124 µM) | 99 | 98 | 17 | 4.3 | 99 | 81 | 33
CC(C)[C@@H](C)CC[C@@H](C)[C@H]1CC[C@H]2[C@@H]3CC=C4C[C@@H](O)CC[C@]4(C)[C@H]3CC[C@]12C | 21 | > 128 | > 128 | 41 | 31 | 15 | – | 58 | 23 | 14
CC(C)[C@@H](C)CC[C@@H](C)[C@H]1CC[C@H]2[C@@H]3C(C=O)=C4C[C@@H](O)CC[C@]4(C)[C@H]3CC[C@]12C | 99 | 3.9 (≈ 9.4 µM) | 42.3 (≈ 102 µM) | 100 | 99 | 39 | 10.8 | 99 | 97 | 94
CC(C)[C@@H](C)[C@]1(C)C[C@@H]1[C@@H](C)[C@H]1CC[C@H]2[C@@H]3CC=C4C[C@@H](O)CC[C@]4(C)[C@H]3CC[C@]12C | 10 | > 128 | > 128 | 18 | 13 | – | – | 38 | – | –
CCC(CC[C@@H](C)[C@H]1CC[C@H]2[C@@H]3CC=C4C[C@@H](O)CC[C@]4(C)[C@H]3CC[C@]12C)C(C)C (single isomer, unassigned) [BETA-SITOSTEROL] | 32 | > 128 | > 128 | 48 | 31 | -1 | – | 45 | 7 | 8
CC(C)CCC[C@@H](C)[C@H]1CC[C@H]2[C@@H]3CC=C4C[C@@H](O)CC[C@]4(C)[C@H]3CC[C@]12C [CHOLESTEROL] | 33 | > 128 | > 128 | 24 | 13 | – | – | 57 | – | –
C=C(CC[C@@H](C)[C@H]1CC[C@H]2[C@@H]3C(C=O)=C4C[C@@H](O)CC[C@]4(C)[C@H]3CC[C@]12C)C(C)C [PARGUESTEROL A] | 105 | 7.8 (≈ 18.9 µM) | 51 (≈ 124 µM) | 99 | 99 | 52 | 6.5 | 99 | 91 | 69
CO[C@H]1/C=C/O[C@@]2(C)Oc3c(C)c(O)c4c(O)c(c(/C=N/N5CCN(C)CC5)c(O)c4c3C2=O)NC(=O)/C(C)=C\C=C\[C@H](C)[C@H](O)[C@@H](C)[C@@H](O)[C@@H](C)[C@H](OC(C)=O)[C@@H]1C [RIFAMPIN] | 99 | 0.06 (≈ 0.0729 µM) | – | 100 | 100 | – | – | 100 | 94 | 73

Source: ChEMBL document CHEMBL1142462, “Synthesis and in vitro biological evaluation of ring B abeo-sterols as novel inhibitors of Mycobacterium tuberculosis” (Bioorg Med Chem Lett, 2008)
